Bioassay records from PubChem.
Jurkat NFkB inh – inhibitors of induced NF-kB luciferase reporter, primary screen, TCR NF-kB activation inhibitor project, cell-based, luminescence, uHTS. AID 435003, 2010. Jurkat, PMA/ionomycin-induced NF-kB luciferase reporter. inhibition, % at 4 µM. hit rate 0.53% among 330,000; in the data active = inhibition above about 50%
697 NFkB inh – inhibitors of PMA/ionomycin-induced NF-kB reporter, 697 cells, primary screen, B-cell NF-kB inhibitor project, cell-based, luminescence, uHTS | AID 435022, 2010 | inhibition, % at 4 µM | hit rate 0.33% among 330,000 | 697 B-cell NF-kB luciferase reporter, 16 h; in the data active = inhibition above about 35%
miR122 inh – miR-122 Renilla sensor signal increase in Huh7, primary screen, miR-122 inhibitor project, cell-based, single point, plate reader; activation (reporter increase), % at 12.5 µM; hit rate 0.3% among 340,000; Huh7 miR-122 Renilla luciferase sensor, 48 h; neutral wells = 0, positive control = 100;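 active = mean replicate activation score at least 90 and every replicate individually at or above 90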;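 note: higher luciferase means less miR-122 activity so hits act as miR-122 inhibitors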
NR2E3 ag-1 – inhibitors of NR2E3-RetCOR corepressor binding, primary screen, NR2E3 agonist project, biochemical, TR-FRET, GST-NR2E3, biotin-RetCOR; Photoreceptor-specific nuclear receptor (Homo sapiens), Q9Y5X4; 1536-well; inhibition of corepressor binding, % at 4.78 µM; hit rate 0.12% among 320,000; AID 2300, 2010;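 active = percent inhibition above the cutoff of mean plus 3 SD of all tested compounds, set per screening campaign, cut at about 20% in these data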;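 note: 0% = DMSO wells and 100% = biotin wells as full block of FRET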
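System: GST-tagged NR2E3 plus biotinylated RetCOR corepressor; Buffer or medium: pH 7.5 Tris-based buffer; Probe or stimulus: RetCOR corepressor, biotinylated, 7 nM; Doses: compound at 4.8 µM, single dose; Schedule: 5 h incubation at 4 °C; Technique: time-resolved FRET; Evaluation: percent inhibition of TR-FRET ratio; Replication: one well per compound, singlicate testing.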
NR2E3 ag-2 – NR2E3 agonists in two-hybrid cells, primary screen, cell-based, luminescence, CHO-S, Gal4-NCOR/VP16-NR2E3; Photoreceptor-specific nuclear receptor (Homo sapiens), Q9Y5X4; luciferase; inhibition of corepressor binding, % at 3.98 µM; hit rate 0.35% among 360,000; AID 602229, 2012;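 active = inhibition above the mean of all tested compounds plus 3 SD, cut at about 70% in these data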;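 note: 0% = DMSO with NR2E3 transfected cells and 100% = cells lacking NR2E3 construct; higher means lower luciferase signal from less NR2E3 corepressor binding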
FGF22 binding – binders of human FGF22 protein, primary screen, FGF22 synaptogenesis inhibitor project, biophysical, thermal shift, single point | Fibroblast growth factor 22 (Homo sapiens), Q9HCT0 | recombinant FGF22 thermal shift, SYPRO orange fluorescence; percent of sucrose octasulfate shift, DMSO zero | activity (Tm shift, normalised), % at 9.99 µM | hit rate 1.5% among 340,000;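 active = mean Tm shift, scaled 0 neutral to 100 positive control, at about 1.3% or above, every replicate too, limit read from the data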
Target sequence (Q9HCT0 whole entry, looked up): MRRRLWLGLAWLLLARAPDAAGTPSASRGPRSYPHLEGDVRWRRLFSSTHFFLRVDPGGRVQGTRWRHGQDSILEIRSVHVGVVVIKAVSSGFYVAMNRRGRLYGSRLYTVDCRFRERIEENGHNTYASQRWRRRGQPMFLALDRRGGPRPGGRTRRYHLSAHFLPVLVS
* hit, by the source's call; / = not tested or not shown; [ ] = dose if it differs, or a comment. Shown are actives, neighbours in structure and some others; about 2.2% of the full set was active somewhere.

SMILES	Jurkat NFkB inh	697 NFkB inh	miR122 inh	NR2E3 ag-1	NR2E3 ag-2	FGF22 binding
CN(C)c1cc(N/N=C\c2ccccc2)nc(N(C)C)n1	13.8	-15.5	/	-4.4	23.1	43.0*
CCOc1ccc(N=C(C)C2=C(O)c3ccccc3C2=O)cc1	-102.7	-158.1	/	-1.3	-110.4	0.0
CC(C)Cn1c(N)c(C(=O)CSc2ccccc2)c(=O)n(C)c1=O	/	/	-3.8	4.2	-13.6	0.2
CCC(=O)N(C)C[C@@H]1Oc2ncc(C#CCC(C)C)cc2C(=O)N([C@H](C)CO)C[C@@H]1C	/	/	14.5[16.7 µM]	/	/	0.1
COc1ccccc1CC(=O)c1ccccc1OC	/	/	-2.1	/	-16.6	43.5*
Oc1cc(NCc2ccc(F)cc2)cc2cccnc12	3.2	1.7	-10.7	/	-29.0	0.2
C[C@@H]1CN([C@@H](C)CO)S(=O)(=O)c2ccc(C3=CCCCC3)cc2O[C@H]1CN(C)C(=O)C1CCCCC1	/	/	0.2[16.7 µM]	/	/	-0.5
C/C=C/c1ccc([C@H]2[C@@H](CO)N(CC3CCCC3)C23CN(C(=O)COC)C3)cc1	/	/	/	/	/	-0.1
CC(=O)Nc1ccccc1OCC(=O)NCC(F)(F)F	-9.8	16.9	/	1.9	-6.4	43.9*
Cc1cccc(Cc2c(C)[nH]c(=O)c(C#N)c2C)c1	-6.4	2.6	/	-0.5	1.8	43.2*
O=C(C[C@@H]1CC[C@H]2[C@@H](COC[C@H](O)CN2S(=O)(=O)c2cccc(Cl)c2)O1)Nc1ccc(-c2ccccc2)cc1	/	/	-2.8[16.7 µM]	/	/	2.7*
COCC(=O)N1[C@@H](C#N)[C@H](c2ccccc2-c2ccccc2)[C@@H]1CO	/	/	/	/	/	-0.1
CCCC#Cc1ccc2c(c1)O[C@@H](CN(C)C(=O)c1ccccc1)[C@@H](C)CN([C@H](C)CO)S2(=O)=O	/	/	9.4[16.7 µM]	/	/	-0.4
CC(=O)c1c(C)[nH]c(C(=O)Nc2ccc(C)c(S(=O)(=O)Nc3ccc(C)cc3C)c2)c1C	20.9	2.9	166.0*	1.5	13.6	40.9
CCCN(C(=O)CSc1nnnn1C)C1CCS(=O)(=O)C1 (configuration not stated)	4.4	12.8	/	0.8	-2.0	42.9*
Nc1nc(SCC(=O)Nc2cccc([N+](=O)[O-])c2)n[nH]1	-5.7	11.2	/	/	-6.9	-0.2
C[C@H]1CCCCO[C@@H](CN(C)C(=O)C2CCCCC2)[C@@H](C)CN([C@@H](C)CO)C(=O)c2cc(NC(=O)Cc3ccccc3)ccc2O1	/	/	-5.5[16.7 µM]	/	/	1.9*
CNc1ccccc1C(C)(C)c1cc(-c2cccc(Br)c2)no1	31.1	-33.8	-1.9	-1.7	-15.2	43.3*
Cc1ccc(C(=O)OCC(=O)Nc2ccc(C(N)=O)cc2)s1	-10.5	24.2	-6.2	-0.6	-30.2	0.1
Cc1nn(CCCC(=O)Nc2cc(Oc3ccc(F)cc3)cc([N+](=O)[O-])c2)c(C)c1[N+](=O)[O-]	-2.6	1.2	-1.8	-1.2	-18.5	/
CCc1cccc(OCC(=O)Nc2ccc(C)c(S(=O)(=O)N3CCCCCC3)c2)c1	4.4	-27.8	-2.8	-2.7	-14.6	-0.6
CN(Cc1nccn1C)C(=O)c1cc(COc2ccc3ncccc3c2)on1	1.7	-2.3	/	-2.5	0.8	0.0
COc1cccc(Cn2c(=O)sc3ccccc3c2=O)c1	5.2	-15.2	/	0.4	-39.5	43.3*
Cc1ccc(C(=O)N2CCN(C(=O)c3ccc(C)cc3)C2)cc1	4.7	22.5	-8.8	-0.7	2.6	43.1*
O=C(NCC[C@H]1CC[C@@H](NS(=O)(=O)c2ccccc2F)[C@H](CO)O1)c1ccc(F)cc1	/	/	7.0[16.7 µM]	/	/	-0.4
Cc1ccc2cccc(Oc3ncnc4sc(C)c(C)c34)c2n1	10.5	6.5	12.9	3.1	3.9	43.1*
O=C1O[C@@H](c2ccccc2)[C@@H](c2ccccc2)N2[C@@H](c3ccc(O)cc3)[C@]3(C(=O)Nc4ccccc43)[C@@H](C(=O)N3CCCCCCC3)[C@H]12	/	/	/	/	/	-0.2
O=C(Nc1ccccc1)OCCOc1ccc(Cl)cc1Cl	/	/	/	/	-9.1	43.9*
CCCC#Cc1ccc2c(c1)O[C@H](CN(C)C(=O)C1CCCCC1)[C@H](C)CN([C@@H](C)CO)S2(=O)=O	/	/	-23.2[16.7 µM]	/	/	/
